# A selection: hits, their analogues and other compounds. The true share with any hit is near 1.5%.
# Platelet DG rel: platelet dense granule release activity; AID 1663; 300,000 compounds, 0.22% hits; inhibition, %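 (compounds screened at 7.5 µM in platelet-rich plasma)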; human platelet-rich plasma, SFLLRN dense granule ATP release, luminescence;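 active = mean replicate score, as percent of positive control, at or above 50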
# Hep lipid drop: modulators of hepatic lipid droplet formation | AID 1656 | AML12 mouse hepatocytes, oleate lipid droplets, BODIPY imaging | 240,000 compounds, 0.4% hits | inhibition, % at 6.5 µM;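 active = lipid droplet intensity inhibited by at least 50%, with more than 500 cells counted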
#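 Assay system: AML12 hepatocytes (mouse); Probe or stimulus: oleic acid at 100 µM to induce lipid droplet formation; Dosing: compound at 6.5 µM only; Schedule: compound with oleate, overnight; Detection: fluorescence imaging, 20x objective, two fields per well; Measure: % inhibition of lipid droplet signal.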
# STAT3 blocker: inhibitors of IL-6 induced STAT3 signaling; U3A cells, IL-6 STAT3-luciferase reporter, luminescence; host cell line lacks STAT1; inhibition, % at 5.5 µM; AID 862; 190,000 compounds, 0.89% hits;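 active = inhibition above the mean inhibition across all screened compounds plus 3 SD, cut at about 44% in these data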;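 also: 0% = DMSO only wells and 100% = 100 µM nifuroxazide control wells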
# H9c2 TAG inh: triacylglycerol accumulation inhibition | H9c2 cells, Nile Red lipid (TAG) fluorescence; cells loaded with 200 µM oleic acid | 230,000 compounds, 0.66% hits | inhibition, % at 12.5 µM;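 active = pattern-corrected inhibition of lipid staining of at least 50% with the nuclear-stain viability signal not falling by more than 50%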;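 also: 0% = DMSO wells and 100% = triacsin C control wells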
# STAT1 inh: reduces IFN-gamma driven STAT1 reporter signal | 200,000 compounds, 0.35% hits | AID 920 | NIH 3T3 STAT1-luciferase reporter, luminescence | inhibition, % at 5.5 µM;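 active = inhibition above a set limit, the mean inhibition across all tested compounds plus 3 SD, cut at about 34% in these data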;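 also: 0% = IFN-gamma with DMSO and 100% = IFN-gamma with 300 µM nifuroxazide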
# PPC-1+TRAIL kill: PPC-1 cancer cell killing with TRAIL present; PPC-1 cells + TRAIL, ATPLite viability luminescence; cell killing (% activity), % at 4 µM or 5 µM; 220,000 compounds, 0.41% hits; AID 1443;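 active = cell killing above 50% in the first pass at 4 µM, then a duplicate retest at 5 µM averaging 50% or more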;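 also: plate controls were cells with TRAIL plus DMSO for no effect and medium-only wells lacking cells for full effect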
# PPC1 cytotox: PPC-1 cell cytotoxicity | shares compounds with PPC-1+TRAIL kill | cytotoxicity, % at 5 µM | PPC-1 viability, ATPlite luminescence, overnight | 1,200 compounds, 50% hits | AID 1447;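 active = reconfirmed compounds whose average cytotoxicity reaches 50% or more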;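 also: 0% = DMSO-treated cells and 100% = wells holding medium but no cells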
# An asterisk follows results filed as active; nt = not tested or not shown.
SMILES,Platelet DG rel,Hep lipid drop,STAT3 blocker,H9c2 TAG inh,STAT1 inh,PPC-1+TRAIL kill,PPC1 cytotox
c1ccc(CSCc2cn3ccccc3n2)cc1,-2.7,-3.0,4.6,2.4,-58.9,-3.6,-6.2
COc1ccc2oc(C(=O)Nc3nc4ccccc4[nH]3)c(C)c2c1,17.1,1.0,nt,12.7,nt,58.6*,54.2*
CC(C)CO/C(=N/S(=O)(=O)c1ccccc1)c1ccccc1,13.9,-10.0,-3.6,nt,-1.7,-13.0,11.2
CCCNC(=O)N(C)C[C@@H]1Oc2ncc(-c3ccncc3)cc2C(=O)N([C@H](C)CO)C[C@@H]1C,nt,nt,nt,-19.2,nt,nt,nt
c1ccc2nc(-c3ccc(N4CCOCC4)cc3)ccc2c1,57.5*,-25.3,99.2*,nt,68.4*,73.0*,77.1*
Cc1ccc(S(=O)(=O)N(C)c2ccc(C(=O)NC3CCCCC3)cc2)cc1,nt,nt,nt,13.3,nt,nt,nt
CN(c1ccc(F)cc1)S(=O)(=O)c1ccc(Cl)c(C(=O)NCC2(N3CCOCC3)CCCCC2)c1,nt,nt,nt,-4.5,nt,nt,nt
Cc1cc(C(O)c2ncc(-c3ccccc3)[nH]2)ccc1F (stereo unspecified),nt,nt,nt,-1.0,nt,nt,nt
Cc1cc2nc(NC(=O)C3(C)CCCN(C(C)C)C3)[nH]c2cc1C (stereo unspecified),nt,nt,nt,4.4,nt,nt,nt
CN(Cc1ccccc1)C(=O)c1ncn2c1c(=O)[nH]c1cccnc12,nt,nt,nt,-5.6,nt,nt,nt
Cc1cc(C(=O)Nc2ccc(Cl)cc2)c(C)n1-c1ccccc1,19.3,1.2,nt,-2.6,nt,82.7*,79.4*
COc1cc(/C=C2\CCc3c2nc2ccccc2c3C(=O)O)cc(OC)c1OC,-11.7,10.0,nt,14.8,nt,51.8*,53.8*
N#Cc1c(C(F)(F)F)cc(-c2cccs2)nc1SCc1cccnc1,-3.2,nt,17.6,nt,4.8,24.7,nt
CCc1cccc(OCC(=O)Nc2ccc(S(=O)(=O)Nc3ccccn3)cc2)c1,-3.5,13.2,6.9,-5.8,-5.7,6.5,7.9
CCn1c2ccccc2c2cc(NC(=O)CN(C)CC(=O)Nc3ccc(N4CCOCC4)cc3)ccc21,-3.8,6.2,-14.3,16.9,-12.0,7.0,nt
O=C(CCN1C(=O)c2ccccc2C1=O)c1ccccc1,nt,nt,nt,-5.8,nt,nt,nt
C#CCNC(=O)c1ccc2sc([C@@H]3O[C@H](CO)[C@H](O)[C@H](O)[C@H]3O)nc2c1,nt,nt,nt,-0.4,nt,nt,nt
c1ccc(-c2ccc(-c3nc(-c4ccccn4)no3)cc2)cc1,94.8*,-6.0,109.0*,nt,92.2*,90.2*,90.1*
Cc1cnc(NC(=O)c2cc3c(s2)CCCC3)s1,1.7,5.0,73.5*,-6.9,41.6*,72.0*,70.1*
CC(=O)Nc1ccc(SCC(=O)c2cc(C)n(Cc3cccs3)c2C)cc1,-3.4,nt,95.0*,-20.5,47.5*,38.7,39.1
CC(=O)Nc1nc(COc2ccccc2)cs1,4.7,-0.1,-5.3,nt,-23.7,-2.2,8.7
CC1CCCN(c2ccc3nc4ccccc4c(=O)n3n2)C1 (stereo unspecified),1.2,1.4,76.1*,5.4,51.3*,82.8*,82.9*
CN(C)c1ccc(/C=N/NC(=O)c2ccccn2)cc1,22.1,6.2,nt,-11.0,nt,27.8,nt
c1cncc(-c2nc3cc4ccccc4cc3[nH]2)c1,6.9,nt,13.3,nt,-62.2,61.3*,65.6*
Cc1nc2sc(-c3ccccc3)cc2c(=O)n1N,79.7*,-2.8,nt,5.4,nt,47.1,46.7
SMILES,Platelet DG rel,Hep lipid drop,STAT3 blocker,H9c2 TAG inh,STAT1 inh,PPC-1+TRAIL kill,PPC1 cytotox
Cc1cccc(OCC(=O)Nc2nnc(-c3ccco3)s2)c1,-1.7,2.9,8.8,-0.3,-4.8,11.2,nt
CCOC(=O)CSc1nc(-c2ccncc2)ccc1C#N,4.9,nt,1.1,-10.3,-64.4,48.3,45.7
CC1CCc2c(sc(NC(=O)CSc3ncn[nH]3)c2C#N)C1 (stereo unspecified),12.2,5.4,nt,4.5,nt,7.5,nt
COCCNc1nc(NCCCN2CCCC2=O)c2sccc2n1,nt,nt,nt,-2.2,nt,nt,nt
COC(=O)[C@@]1(Cc2ccc(OC)cc2)[C@@H]2[C@@H](CC(=O)[C@H]2CC(=O)C(=O)N(C)C)CN1C(=O)c1ccccc1,-2.3,-1.7,1.9,0.0,3.8,2.1,nt
CCCCN(C(=O)COc1ccc(F)cc1)c1c(N)n(CC(C)C)c(=O)[nH]c1=O,nt,nt,nt,-16.9,nt,nt,nt
CC(=O)NC(C)(c1ccccc1)c1nc(-c2ccc(S(C)(=O)=O)cc2)cs1 (stereo unspecified),nt,nt,nt,-2.2,nt,nt,nt
CCc1nc2c(OCc3ccc(C#N)cc3)cccn2c1N(C)C(=O)c1ccc(C)cc1,nt,nt,nt,8.2,nt,nt,nt
Cc1cccc2c(C(=O)N3CCCCC3)cc(-c3ccccc3)nc12,-10.2,-21.5,nt,nt,nt,nt,nt
